ChEMBL document CHEMBL4732088, “Identification and optimization of piperlongumine analogues as potential antioxidant and anti-inflammatory agents via activation of Nrf2” (Eur J Med Chem, 2021)
Activity calls are given as the source filed them. The rule behind the calls is not given here.

Key:
[1] = Antioxidant activity assessed as ABTS radical scavenging activity; format: functional
[2] = system: PC-12; assay: Protection against 6-OHDA-induced apoptosis in rat PC12 cells assessed as necrotic cells at 20 uM incubated for 24 hrs by annexin V FITC/propidium iodide staining based flow cytometry (reference value: 1.1 %); format: functional
[3] = system: PC-12; assay: Neuroprotective activity against H2O2-induced cell damage in rat PC12 cells assessed as cell viability at 20 uM after 24 hrs by MTT assay (reference value: 46 +/- 4.12 %); format: functional; details: read-out: Activity
[4] = system: BV-2; assay: Antiinflammatory activity in mouse BV2 cells transfected with control siRNA assessed as inhibition of LPS-induced IL-6 production at 20 uM pretreated with compound followed by LPS stimulation for 18 hrs
[5] = system: PC-12; assay: Protection against H2O2-induced apoptosis in rat PC12 cells assessed as necrotic cells at 5 uM incubated for 24 hrs by annexin V FITC/propidium iodide staining based flow cytometry (reference value: 0.6 %); format: functional
[6] = system: PC-12; assay: Prevention of 6-OHDA-induced calcium overload in rat PC12 cells assessed as reduction in intracellular free calcium by measuring mean fluorescence intensity at 20 uM pretreated with compound followed by 6-OHDA addition measured after 24 hrs by Fluo-3AM based fluorescence assay (reference value: 6708.18%); format: functional
[7] = system: PC-12; assay: Protection against 6-OHDA-induced apoptosis in rat PC12 cells assessed as necrotic cells at 10 uM incubated for 24 hrs by annexin V FITC/propidium iodide staining based flow cytometry (reference value: 1.1 %); format: functional
[8] = target: T1, Nuclear factor erythroid 2-related factor 2 (Mus musculus) (UniProt Q60795); assay: Activation of Nrf2 in mouse BV2 cells assessed as upregulation of Nrf2 protein expression after 24 hrs by Western blot analysis; format: cell-based; details: BV-2, filed as activator, dose 5-20 µM
T1 sequence (whole entry): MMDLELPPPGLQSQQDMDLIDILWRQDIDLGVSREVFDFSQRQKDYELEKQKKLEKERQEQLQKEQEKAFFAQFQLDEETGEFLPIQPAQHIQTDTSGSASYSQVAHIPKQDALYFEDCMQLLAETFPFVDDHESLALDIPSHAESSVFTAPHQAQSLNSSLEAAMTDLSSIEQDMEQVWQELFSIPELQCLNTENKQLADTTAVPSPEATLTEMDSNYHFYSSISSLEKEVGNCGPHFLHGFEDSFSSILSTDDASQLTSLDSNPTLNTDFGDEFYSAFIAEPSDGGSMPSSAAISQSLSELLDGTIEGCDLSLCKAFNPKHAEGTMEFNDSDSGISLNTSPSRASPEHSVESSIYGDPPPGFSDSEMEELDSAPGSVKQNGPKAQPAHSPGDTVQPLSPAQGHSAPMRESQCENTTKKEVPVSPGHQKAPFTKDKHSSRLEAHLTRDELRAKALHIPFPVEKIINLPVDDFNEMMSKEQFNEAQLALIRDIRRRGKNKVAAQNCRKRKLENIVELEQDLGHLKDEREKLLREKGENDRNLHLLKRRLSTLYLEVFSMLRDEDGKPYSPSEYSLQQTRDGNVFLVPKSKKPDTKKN
In short: (§1)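 BV2 microglia exposed to compound for 24 h over a concentration series; Nrf2, NQO1, HO-1, TrxR1, GCLM and GCLC protein levels read by Western blot.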

[9] = system: PC-12; assay: Protection against 6-OHDA-induced mitochondrial dysfunction in rat PC12 cells assessed as change in mitochondrial membrane potential at 10 uM pretreated with compound followed by 6-OHDA addition by JC-1 staining based flow cytometry (reference value: 73.2 %); format: functional
In short: (§2)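 Mitochondrial membrane potential in PC12 cells pretreated with compound (5, 10, 20 μM), then exposed to H₂O₂ (200 μM) or 6-OHDA (150 μM). JC-1 staining, red-to-green fluorescence shift read by flow cytometry. Mean ± SD, n = 3.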

[10] = target: T2, Nuclear factor erythroid 2-related factor 2 (Rattus norvegicus) (UniProt O54968); assay: Induction of Nrf2 translocation from cytoplasm to nucleus in rat PC12 cells at 20 uM after 6 hrs by Western blot analysis; format: cell-based; details: PC-12, filed as activator
T2 sequence (whole entry): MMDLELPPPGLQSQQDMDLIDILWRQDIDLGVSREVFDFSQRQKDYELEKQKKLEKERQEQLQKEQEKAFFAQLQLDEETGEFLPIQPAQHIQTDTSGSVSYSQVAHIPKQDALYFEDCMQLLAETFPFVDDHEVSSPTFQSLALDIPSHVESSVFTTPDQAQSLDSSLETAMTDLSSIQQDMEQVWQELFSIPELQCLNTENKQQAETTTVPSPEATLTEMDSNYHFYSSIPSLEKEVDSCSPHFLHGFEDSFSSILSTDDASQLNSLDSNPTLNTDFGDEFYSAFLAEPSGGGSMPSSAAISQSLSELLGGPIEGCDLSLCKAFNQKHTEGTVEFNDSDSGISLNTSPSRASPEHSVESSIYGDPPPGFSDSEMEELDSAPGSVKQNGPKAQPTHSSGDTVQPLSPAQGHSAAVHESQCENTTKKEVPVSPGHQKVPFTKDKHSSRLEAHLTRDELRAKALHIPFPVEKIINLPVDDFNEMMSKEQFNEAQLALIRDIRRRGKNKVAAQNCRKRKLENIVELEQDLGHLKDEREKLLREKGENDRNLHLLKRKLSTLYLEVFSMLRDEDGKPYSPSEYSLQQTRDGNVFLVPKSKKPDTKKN
In short: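 PC12 cells given compound; nuclear and cytoplasmic fractions probed for Nrf2 by Western blot across a time course up to and beyond 6 h.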

[11] = system: BV-2; assay: Antiinflammatory activity in mouse BV2 cells transfected with Nrf2 siRNA assessed as inhibition of LPS-induced IL-6 production at 20 uM pretreated with compound followed by LPS stimulation for 18 hrs
[12] = system: PC-12; assay: Protection against 6-OHDA-induced apoptosis in rat PC12 cells assessed as viable cells at 5 uM incubated for 24 hrs by annexin V FITC/propidium iodide staining based flow cytometry (reference value: 72.0 %); format: functional; details: read-out: Activity
[13] = system: PC-12; assay: Protection against 6-OHDA-induced mitochondrial dysfunction in rat PC12 cells assessed as change in mitochondrial membrane potential loss at 5 uM pretreated with compound followed by 6-OHDA addition by JC-1 staining based flow cytometry (reference value: 26.8 %); format: functional; in short: as §2
[14] = system: PC-12; assay: Protection against 6-OHDA-induced apoptosis in rat PC12 cells assessed as late apoptotic cells at 10 uM incubated for 24 hrs by annexin V FITC/propidium iodide staining based flow cytometry (reference value: 7.6 %); format: functional
[15] = target: T1, Nuclear factor erythroid 2-related factor 2 (Mus musculus); assay: Activation of Nrf2 in mouse BV2 cells assessed as upregulation of HO-1 protein expression after 24 hrs by Western blot analysis; format: cell-based; details: BV-2, filed as activator, dose 5-20 µM; in short: as §1
[16] = target: T2, Nuclear factor erythroid 2-related factor 2 (Rattus norvegicus); assay: Activation of Nrf2 in rat PC12 cells assessed as increase in GCLM protein level after 24 hrs by Western blot analysis; format: cell-based; details: PC-12, filed as activator, dose 5-20 µM
In short: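 PC12 cells treated with compound for 24 h at rising concentrations; NQO1, HO-1, TrxR1, GCLM, GCLC protein detected by Western blot.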

[17] = target: T1, Nuclear factor erythroid 2-related factor 2 (Mus musculus); assay: Activation of Nrf2 in mouse BV2 cells assessed as decrease in LPS-induced NO production pretreated with compound followed by LPS stimulation after 18 hrs by Griess reagent based assay; format: cell-based; details: BV-2, filed as activator, dose 5-20 µM
In short: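 BV2 microglia pretreated with compound, then LPS (1µg/mL) for 18 h; NO in medium measured by Griess method; mean ± SD, n = 3.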

CCN(C)C(=O)N1CCN(C(=O)/C=C/c2ccc(F)cc2)C1=O
Activity [1]: inactive
Activity [2]: 0.8%
viability at 20 µM [3]: 75%
Activity [4]: Active
Activity [5]: 0.9%
Flu intensity [6]: 4161.82
Activity [7]: 1%
Activity [8]: Dose-dependent effect
Activity [9]: 83.6%
Activity [10]: Active
Activity [11]: inactive
viability at 5 µM [12]: 81.5%
Activity [13]: 20.5%
Activity [14]: 6.3%
Activity [15]: Dose-dependent effect
Activity [16]: Dose-dependent effect
Activity [17]: Dose-dependent effect
